The values that follow come from ChEMBL document CHEMBL4304816, “A Novel Biphenyl-based Chemotype of Retinoid X Receptor Ligands Enables Subtype and Heterodimer Preferences” (ACS Med Chem Lett, 2019).

Active and inactive are the calls of the source. The rule behind the calls is not given here.

Common to all, as to type: cell-based
Experiment [1] addresses T1, Retinoic acid receptor RXR-gamma (Homo sapiens) (UniProt P48443).
T1 sequence (whole entry): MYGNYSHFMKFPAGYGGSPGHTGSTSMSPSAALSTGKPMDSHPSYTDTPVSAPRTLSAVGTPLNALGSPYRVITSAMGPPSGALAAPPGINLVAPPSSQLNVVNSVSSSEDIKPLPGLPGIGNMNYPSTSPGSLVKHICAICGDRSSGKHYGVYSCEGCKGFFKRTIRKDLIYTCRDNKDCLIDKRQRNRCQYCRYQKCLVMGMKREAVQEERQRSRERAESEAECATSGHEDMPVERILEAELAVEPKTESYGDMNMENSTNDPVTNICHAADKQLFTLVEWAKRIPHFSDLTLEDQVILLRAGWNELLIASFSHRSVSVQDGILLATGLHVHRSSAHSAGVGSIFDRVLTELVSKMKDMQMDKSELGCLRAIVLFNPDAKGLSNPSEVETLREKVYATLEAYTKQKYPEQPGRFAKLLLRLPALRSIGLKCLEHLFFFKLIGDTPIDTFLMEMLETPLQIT
The experiment in a line: Agonist activity at Gal4-LBD fused RXRgamma (unknown origin) expressed in HEK293T cells assessed as fold activation at 10 uM after 14 to 16 hrs by dual-Glo luciferase assay relative to untreated control. In a few lines: (§1)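 Gal4-hybrid RXRα/β/γ reporter gene assays in HEK293T cells. Fold activation is the maximal fold activation versus 0.1% DMSO.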

Experiment [2] deals with T2, Retinoic acid receptor alpha (Homo sapiens) (UniProt P10276).
T2 sequence (whole entry): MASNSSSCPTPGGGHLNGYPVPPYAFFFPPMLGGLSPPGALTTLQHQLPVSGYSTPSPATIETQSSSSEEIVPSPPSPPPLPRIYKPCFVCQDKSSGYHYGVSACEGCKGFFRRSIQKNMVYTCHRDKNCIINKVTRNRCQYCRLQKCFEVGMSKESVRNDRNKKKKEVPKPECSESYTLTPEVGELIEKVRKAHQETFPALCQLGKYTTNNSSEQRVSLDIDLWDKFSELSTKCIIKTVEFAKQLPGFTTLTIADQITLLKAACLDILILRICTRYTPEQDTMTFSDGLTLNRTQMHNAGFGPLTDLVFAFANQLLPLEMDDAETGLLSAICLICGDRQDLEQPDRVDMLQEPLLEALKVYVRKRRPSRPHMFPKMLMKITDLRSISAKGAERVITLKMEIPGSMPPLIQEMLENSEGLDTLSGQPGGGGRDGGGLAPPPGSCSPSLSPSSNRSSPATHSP
The experiment in a line: Agonist activity at Gal4-LBD fused RARalpha (unknown origin) expressed in HEK293T cells at 10 uM after 14 to 16 hrs by dual-Glo luciferase assay. Summed up:
(§2)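 Gal4-hybrid reporter gene selectivity panel of related nuclear receptors (PPARα/β/γ, RARα/β/γ) in HEK293T cells. Activity is read as mean fold activation versus 0.1% DMSO vehicle, n ≥ 2.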

Experiment [3] addresses T3, Retinoic acid receptor RXR-beta (Homo sapiens) (UniProt P28702).
T3 sequence (whole entry): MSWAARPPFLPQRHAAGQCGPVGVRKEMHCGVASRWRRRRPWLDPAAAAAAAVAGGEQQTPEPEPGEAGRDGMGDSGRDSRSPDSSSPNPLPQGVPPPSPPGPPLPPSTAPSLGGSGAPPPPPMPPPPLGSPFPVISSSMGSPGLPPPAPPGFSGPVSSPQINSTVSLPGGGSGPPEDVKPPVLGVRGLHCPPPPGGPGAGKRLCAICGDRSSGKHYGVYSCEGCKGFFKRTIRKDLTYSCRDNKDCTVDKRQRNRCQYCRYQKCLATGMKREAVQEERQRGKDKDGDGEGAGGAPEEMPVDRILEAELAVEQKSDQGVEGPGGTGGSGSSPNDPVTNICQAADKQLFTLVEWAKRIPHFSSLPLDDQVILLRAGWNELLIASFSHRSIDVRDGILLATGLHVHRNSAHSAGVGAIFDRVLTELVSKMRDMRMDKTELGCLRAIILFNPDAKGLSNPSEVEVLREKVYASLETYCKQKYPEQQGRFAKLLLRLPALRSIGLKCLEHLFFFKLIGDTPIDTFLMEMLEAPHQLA
The experiment in a line: Agonist activity at Gal4-LBD fused RXRbeta (unknown origin) expressed in HEK293T cells assessed as fold activation at 10 uM after 14 to 16 hrs by dual-Glo luciferase assay relative to untreated control. In a few lines: as §1

Experiment [4] addresses T4, Retinoic acid receptor gamma (Homo sapiens) (UniProt P13631).
T4 sequence (whole entry): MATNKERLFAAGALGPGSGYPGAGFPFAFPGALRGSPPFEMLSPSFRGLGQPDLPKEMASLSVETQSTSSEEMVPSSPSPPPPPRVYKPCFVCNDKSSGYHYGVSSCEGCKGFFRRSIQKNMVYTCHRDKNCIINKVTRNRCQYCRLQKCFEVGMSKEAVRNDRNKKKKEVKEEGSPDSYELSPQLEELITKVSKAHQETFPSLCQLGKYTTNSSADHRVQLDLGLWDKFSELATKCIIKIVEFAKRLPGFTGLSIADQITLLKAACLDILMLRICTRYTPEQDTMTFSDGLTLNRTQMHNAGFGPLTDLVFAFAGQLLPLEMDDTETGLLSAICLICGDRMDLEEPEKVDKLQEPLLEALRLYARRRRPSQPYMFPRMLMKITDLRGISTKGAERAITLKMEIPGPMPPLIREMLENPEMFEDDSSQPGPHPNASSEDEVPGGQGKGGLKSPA
The experiment is described as follows: Agonist activity at Gal4-LBD fused RARgamma (unknown origin) expressed in HEK293T cells after at 10 uM 14 to 16 hrs by dual-Glo luciferase assay. Summed up: as §2

The target in experiment [5] is T5, Peroxisome proliferator-activated receptor delta (Homo sapiens) (UniProt Q03181).
T5 sequence (whole entry): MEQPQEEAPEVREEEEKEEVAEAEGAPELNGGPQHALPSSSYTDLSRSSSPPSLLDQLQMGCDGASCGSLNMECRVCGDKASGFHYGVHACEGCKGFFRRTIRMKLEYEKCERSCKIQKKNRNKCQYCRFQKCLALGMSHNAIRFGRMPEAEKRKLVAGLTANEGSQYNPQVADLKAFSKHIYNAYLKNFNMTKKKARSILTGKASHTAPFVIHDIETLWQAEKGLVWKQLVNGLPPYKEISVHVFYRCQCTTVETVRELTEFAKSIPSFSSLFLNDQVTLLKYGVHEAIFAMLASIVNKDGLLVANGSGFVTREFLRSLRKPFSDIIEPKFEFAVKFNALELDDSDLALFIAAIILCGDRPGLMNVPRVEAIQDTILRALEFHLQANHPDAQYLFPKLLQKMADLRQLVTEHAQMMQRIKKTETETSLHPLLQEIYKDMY
The experiment in a line: Agonist activity at Gal4-LBD fused PPARbeta (unknown origin) expressed in HEK293T cells at 10 uM after 14 to 16 hrs by dual-Glo luciferase assay. In a few lines:
as §2

Experiment [6] addresses T3, Retinoic acid receptor RXR-beta (Homo sapiens). The experiment in a line: Agonist activity at Gal4-LBD fused RXRbeta (unknown origin) expressed in HEK293T cells at 0.1 to 3 uM after 14 to 16 hrs in presence of RXR antagonist HX531 by dual-Glo luciferase reporter gene assay.

For the molecule `Cc1cc(-c2cc(C(C)(C)C)cc(C(C)(C)C)c2)ccc1C(=O)O`, the values for the fold change (FC) in experiment [1] and in experiment [3] were 1 and 31, respectively. In addition, the result in experiment [2], in experiment [4] and in experiment [5] was Active.
Consider `Cc1cc(-c2cc(C(F)(F)F)cc(C(F)(F)F)c2)ccc1CC(=O)O`, for which the result in experiment [2], in experiment [4] and in experiment [5] was Active. In experiment [6], the result was inactive.
